Data taken from ChEMBL document CHEMBL1158491, “Inhibitors of the hepatitis C virus NS3 protease with basic amine functionality at the P3-amino acid N-terminus: discovery and optimization of a new series of P2-P4 macrocycles” (J Med Chem, 2009).

What was measured:
[1] = Drug level in Sprague-Dawley rat liver at 5 mg/kg, po after 4 hrs; type: ADME, organism-based; design: dose 5 mg/kg, route oral; conditions: read-out: Drug uptake
Outline: (§1)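 Oral dosing in male Sprague-Dawley rats, PEG400 vehicle; plasma exposure as AUC 0–4 h; liver tissue concentration taken at the 4 h time point. Doses of 3–4 mg/kg were normalized to 5 mg/kg by linear adjustment.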

[2] = Drug level in Sprague-Dawley rat liver at 4 mg/kg, po after 4 hrs; type: ADME, organism-based; design: dose 4 mg/kg, route oral; conditions: read-out: Drug uptake; outline: as §1
[3] = AUC (0 to 4 hrs) in Sprague-Dawley rat at 5 mg/kg, po; type: ADME, organism-based; design: time < 4 hr, dose 5 mg/kg, route oral; conditions: plasma; outline: as §1
[4] = system: Hepatitis C virus; experiment: Inhibition of HCV 1b NS3 protease by time-resolved fluorescence assay; design: species or system Hepatitis C virus subtype 1b
Outline: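 Recombinant genotype 1b NS3 protease measured by time-resolved fluorescence assay; Ki determined.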

[5] = AUC (0 to 4 hrs) in Sprague-Dawley rat at 4 mg/kg, po; type: ADME, organism-based; design: time < 4 hr, dose 4 mg/kg, route oral; conditions: plasma; outline: as §1
[6] = system: Hepatitis C virus; experiment: Antiviral activity against HCV 1b infected in human HuH7 cells by replicon assay in presence of 10% fetal bovine serum; type: functional, organism-based, Hepacivirus hominis; conditions: genotype 1b, Huh-7
Outline: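 Subgenomic genotype 1b HCV RNA replicon in HUH-7 cells, modified Bartenschlager procedure, run with 10% fetal bovine serum. Read-out is cellular HCV RNA, confirmed in a separate assay using an anti-NS3 monoclonal antibody; EC50 derived.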

[7] = system: Hepatitis C virus; experiment: Antiviral activity against HCV 1b infected in human HuH7 cells by replicon assay in presence of 50% normal human plasma; type: functional, organism-based, Hepacivirus hominis; conditions: genotype 1b, Huh-7, Plasma
Outline: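 Genotype 1b subgenomic replicon in HUH-7 cells run under high-serum conditions (50% normal human serum). Read-out is cellular HCV RNA; EC50 reported.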

[8] = species: Homo sapiens; experiment: Fraction unbound in human plasma

SMILES | concentration at 4 h [1] [nM] | concentration at 4 h [2] [nM] | AUC(0-t) at 4 h [3] [µM·h] | AUC(0-t) at 4 h [5] [µM·h] | EC50 [6] [nM] | fraction unbound [8] | Ki [4] [nM] | EC50 [7] [nM]
C=C[C@@H]1C[C@]1(NC(=O)[C@@H]1C[C@@H]2CN1C(=O)[C@H](C(C)C)N[C@@H](C(F)(F)F)CCCCCCc1cccc3c1CN(C3)C(=O)O2)C(=O)NS(=O)(=O)C1CC1 | – | – | – | – | 470 | – | 5.7 | –
C=C[C@@H]1C[C@]1(NC(=O)[C@@H]1C[C@@H]2CN1C(=O)[C@H](C1CCCCC1)N[C@H](C)CCCCCCc1cccc3c1CN(C3)C(=O)O2)C(=O)NS(=O)(=O)C1CC1 | – | – | < 0.1 | – | 2 | – | 0.06 | –
C=C[C@@H]1C[C@]1(NC(=O)[C@@H]1C[C@@H]2CN1C(=O)[C@H](C(C)C)NC(=O)OCCC/C=C/c1cccc3c1CN(C3)C(=O)O2)C(=O)NS(=O)(=O)C1CC1 | – | – | – | – | 12 | – | 0.04 | –
C=C[C@@H]1C[C@]1(NC(=O)[C@@H]1C[C@@H]2CN1C(=O)C(C(C)C)NCC(F)(F)CCCCCc1cccc3c1CN(C3)C(=O)O2)C(=O)NS(=O)(=O)C1CC1 (single isomer, unassigned) | – | – | – | – | 14 | – | 0.35 | 100

Continued by falling EC50 [6], values first:

concentration at 4 h [1] [nM] | concentration at 4 h [2] [nM] | AUC(0-t) at 4 h [3] [µM·h] | AUC(0-t) at 4 h [5] [µM·h] | EC50 [6] [nM] | fraction unbound [8] | SMILES | Ki [4] [nM] | EC50 [7] [nM]
– | – | – | – | 18 | 0.019 | C=C[C@@H]1C[C@]1(NC(=O)[C@@H]1C[C@@H]2CN1C(=O)C(C(C)C)NC(C(F)(F)F)CCCCCCc1cccc3c1CN(C3)C(=O)O2)C(=O)NS(=O)(=O)C1CC1 (single isomer, unassigned) | 1.1 | 320
560 | 560 | < 0.1 | < 0.1 | 3 | – | C=C[C@@H]1C[C@]1(NC(=O)[C@@H]1C[C@@H]2CN1C(=O)[C@H](C1CCCCC1)N(C)[C@H](C)CCCCCCc1cccc3c1CN(C3)C(=O)O2)C(=O)NS(=O)(=O)C1CC1 | 0.35 | –
– | < 100 | – | < 0.1 | 0.7 | – | C=C[C@@H]1C[C@]1(NC(=O)[C@@H]1C[C@@H]2CN1C(=O)[C@H](C1CCCC1)N[C@H](C)CCCCCCc1cccc3c1CN(C3)C(=O)O2)C(=O)NS(=O)(=O)C1CC1 | 0.1 | –
260 | – | < 0.1 | – | 0.5 | – | C=C[C@@H]1C[C@]1(NC(=O)[C@@H]1C[C@@H]2CN1C(=O)[C@H](C1CCCC1)N[C@H](C)CCCC/C=C/c1cccc3c1CN(C3)C(=O)O2)C(=O)NS(=O)(=O)C1CC1 | 0.29 | –
